Active and inactive are the calls of the source. No cut-off for these calls is given here.
Key:
Format in all cases: cell-based
[1] = Activation of FKBP12-rapamycin binding domain N2043S stop codon mutant in african green monkey COS1 cells after 16 hrs assessed as induction of secreted alkaline phosphatase expression assay; settings: COS-1, 16 h
Procedure, shortened: (§1)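 COS-1 cells co-transfected by electroporation with Gal4BD-FKBP (pBJ5-GF3E), VP16AD-FRB (pBJ5-FRBVE, wild-type or mutant FRB) and SeAP reporter (pG5IL2SX). Cells treated in quadruplicate for 16 h with iRap (0.5-500 nM) or rapamycin (0.05-50 nM). SeAP read as fluorescence from methylumbelliferylphosphate substrate. EC50 derived from curve fits of mean (±SEM).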

[2] = Activation of FKBP12-rapamycin binding domain I2021T W2023R K2045L S2112P stop codon mutant in african green monkey COS1 cells after 16 hrs assessed as induction of secreted alkaline phosphatase expression assay; settings: COS-1, 16 h; procedure, shortened: as §1
[3] = Activation of FKBP12-rapamycin binding domain R2110 mutant in african green monkey COS1 cells after 16 hrs assessed as induction of secreted alkaline phosphatase expression assay; settings: COS-1, 16 h; procedure, shortened: as §1
[4] = Activation of FKBP12-rapamycin binding domain A2020V I2021T D2096G stop codon mutant in african green monkey COS1 cells after 16 hrs assessed as induction of secreted alkaline phosphatase expression assay; settings: COS-1, 16 h; procedure, shortened: as §1
NIH3T3 [5] = test: Effect on stability of wild-type FKBP12-rapamycin binding domain protein expressed in mouse NIH3T3 cells assessed as increase in yellow fluorescent protein fluorescence level at 100 nM after 24 hrs by flow cytometry
Procedure, shortened: (§2)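 NIH3T3 cells stably transduced with wtFRB-YFP, treated with iRap (10 nM to 10 μM). YFP fluorescence monitored by flow cytometry over 24 h, 10,000 events per sample. Mean fluorescence intensity expressed relative to the overall highest value; duplicate.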

[6] = Activation of FKBP12-rapamycin binding domain I2021V stop codon mutant in african green monkey COS1 cells after 16 hrs assessed as induction of secreted alkaline phosphatase expression assay; settings: COS-1, 16 h; procedure, shortened: as §1
[7] = Activation of FKBP12-rapamycin binding domain mutant in african green monkey COS1 cells after 16 hrs assessed as induction of secreted alkaline phosphatase expression assay; settings: COS-1, 16 h; procedure, shortened: as §1
[8] = Activation of FKBP12-rapamycin binding domain M2026V E2049G stop codon mutant in african green monkey COS1 cells after 16 hrs assessed as induction of secreted alkaline phosphatase expression assay; settings: COS-1, 16 h; procedure, shortened: as §1
[9] = Activation of FKBP12-rapamycin binding domain T2064I Y2074H K2090R stop codon mutant in african green monkey COS1 cells after 16 hrs assessed as induction of secreted alkaline phosphatase expression assay; settings: COS-1, 16 h; procedure, shortened: as §1
[10] = Activation of FKBP12-rapamycin binding domain S2069P M2079I stop codon mutant in african green monkey COS1 cells after 16 hrs assessed as induction of secreted alkaline phosphatase expression assay; settings: COS-1, 16 h; procedure, shortened: as §1
[11] = Activation of FKBP12-rapamycin binding domain I2021T A2100V stop codon mutant in african green monkey COS1 cells after 16 hrs assessed as induction of secreted alkaline phosphatase expression assay; settings: COS-1, 16 h; procedure, shortened: as §1
NIH3T3 [12] = test: Effect on stability of wild-type FKBP12-rapamycin binding domain protein expressed in mouse NIH3T3 cells assessed as increase in yellow fluorescent protein fluorescence level at 10 uM after 24 hrs by flow cytometry; procedure, shortened: as §2
[13] = Activation of FKBP12-rapamycin binding domain C2085R stop codon mutant in african green monkey COS1 cells after 16 hrs assessed as induction of secreted alkaline phosphatase expression assay; settings: COS-1, 16 h; procedure, shortened: as §1
NIH3T3 [14] = test: Effect on stability of wild-type FKBP12-rapamycin binding domain protein expressed in mouse NIH3T3 cells assessed as increase in yellow fluorescent protein fluorescence level at 10 nM after 24 hrs by flow cytometry; procedure, shortened: as §2
[15] = Activation of FKBP12-rapamycin binding domain I2021T M2058V G2061D K2066R K2090R S2091L stop codon mutant in african green monkey COS1 cells after 16 hrs assessed as induction of secreted alkaline phosphatase expression assay; settings: COS-1, 16 h; procedure, shortened: as §1
[16] = Activation of FKBP12-rapamycin binding domain I2021T K2045E E2049G M2057T E2083K stop codon mutant in african green monkey COS1 cells after 16 hrs assessed as induction of secreted alkaline phosphatase expression assay; settings: COS-1, 16 h; procedure, shortened: as §1
[17] = Activation of FKBP12-rapamycin binding domain I2017V E2033G stop codon mutant in african green monkey COS1 cells after 16 hrs assessed as induction of secreted alkaline phosphatase expression assay; settings: COS-1, 16 h; procedure, shortened: as §1
[18] = Activation of FKBP12-rapamycin binding domain I2021T E2029G L2037S stop codon mutant in african green monkey COS1 cells after 16 hrs assessed as induction of secreted alkaline phosphatase expression assay; settings: COS-1, 16 h; procedure, shortened: as §1
NIH3T3 [19] = test: Effect on stability of FKBP12-rapamycin binding domain N2043S stop codon mutant expressed in mouse NIH3T3 cells assessed as increase in yellow fluorescent protein fluorescence level at 1 uM after 24 hrs by flow cytometry
Procedure, shortened: (§3)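 FRB (mTOR residues 2015-2114, wild-type or mutant) fused to N-terminus of YFP in pBMN. NIH3T3 cells stably transduced with retrovirus from ΦNX cells; 293T cells transiently transfected (wild-type only). Cells mock-treated or given 1 μM iRap for 24 h, then trypsinized, PBS-washed and analysed by flow cytometry (10,000 events). Mean fluorescence intensity, triplicate.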

[20] = Activation of FKBP12-rapamycin binding domain K2066R D2077G stop codon mutant in african green monkey COS1 cells after 16 hrs assessed as induction of secreted alkaline phosphatase expression assay; settings: COS-1, 16 h; procedure, shortened: as §1
[21] = Activation of FKBP12-rapamycin binding domain E2067G stop codon mutant in african green monkey COS1 cells after 16 hrs assessed as induction of secreted alkaline phosphatase expression assay; settings: COS-1, 16 h; procedure, shortened: as §1
[22] = Activation of FKBP12-rapamycin binding domain H2024R stop codon mutant protein in african green monkey COS1 cells after 16 hrs assessed as induction of secreted alkaline phosphatase expression assay; settings: COS-1, 16 h; procedure, shortened: as §1
NIH3T3 [23] = test: Effect on stability of FKBP12-rapamycin binding domain T2068S E2080G stop codon mutant expressed in mouse NIH3T3 cells assessed as increase in yellow fluorescent protein fluorescence level at 1 uM after 24 hrs by flow cytometry; procedure, shortened: as §3
[24] = Activation of FKBP12-rapamycin binding domain T2068S E2080G stop codon mutant in african green monkey COS1 cells after 16 hrs assessed as induction of secreted alkaline phosphatase expression assay; settings: COS-1, 16 h; procedure, shortened: as §1
[25] = Activation of FKBP12-rapamycin binding domain S2069P stop codon mutant in african green monkey COS1 cells after 16 hrs assessed as induction of secreted alkaline phosphatase expression assay; settings: COS-1, 16 h; procedure, shortened: as §1
293T = test: Effect on stability of wild-type FKBP12-rapamycin binding domain protein expressed in human 293T cells assessed as increase in yellow fluorescent protein fluorescence level at 1 uM after 24 hrs by flow cytometry; procedure, shortened: as §3
NIH3T3 [26] = test: Effect on stability of FKBP12-rapamycin binding domain K2066R D2077G stop codon mutant expressed in mouse NIH3T3 cells assessed as increase in yellow fluorescent protein fluorescence level at 1 uM after 24 hrs by flow cytometry; procedure, shortened: as §3
NIH3T3 [27] = test: Effect on stability of FKBP12-rapamycin binding domain H2024R stop codon mutant expressed in mouse NIH3T3 cells assessed as increase in yellow fluorescent protein fluorescence level at 1 uM after 24 hrs by flow cytometry; procedure, shortened: as §3
[28] = Activation of wild-type FKBP12-rapamycin binding domain protein in african green monkey COS1 cells after 16 hrs assessed as induction of secreted alkaline phosphatase expression assay; settings: COS-1, 16 h; procedure, shortened: as §1
NIH3T3 [29] = test: Effect on stability of wild-type FKBP12-rapamycin binding domain protein expressed in mouse NIH3T3 cells assessed as increase in yellow fluorescent protein fluorescence level at 1 uM after 24 hrs by flow cytometry; procedure, shortened: as §3
[30] = Activation of FKBP12-rapamycin binding domain stop codon>Leu mutant in african green monkey COS1 cells after 16 hrs assessed as induction of secreted alkaline phosphatase expression assay; settings: COS-1, 16 h; procedure, shortened: as §1

EC50 [1]: 0.0249 µM | EC50 [2]: 0.0314 µM | EC50 [3]: 0.25 µM | EC50 [4]: 0.0417 µM | EC50 [6]: 0.0281 µM | EC50 [7]: 0.0326 µM | EC50 [8]: 0.039 µM | EC50 [9]: 0.0221 µM | EC50 [10]: 0.0391 µM | EC50 [11]: 0.0674 µM | EC50 [13]: 0.0334 µM | EC50 [15]: 0.1 µM | EC50 [16]: 0.0297 µM | EC50 [17]: 0.023 µM | EC50 [18]: 0.0888 µM | EC50 [20]: 0.0204 µM | EC50 [21]: 0.0451 µM | EC50 [22]: 0.0144 µM | EC50 [24]: 0.0193 µM | EC50 [25]: 0.0427 µM | EC50 [28]: 0.0205 µM | EC50 [30]: 0.026 µM
Compound: CO[C@@H]1C[C@H](C[C@@H](C)[C@@H]2CC(=O)[C@H](C)/C=C(\C)[C@@H](O)[C@@H](OC)C(=O)[C@H](C)C[C@H](C)/C=C/C=C/C=C(\C)[C@@H](c3[nH]c4ccccc4c3C)C[C@@H]3CC[C@@H](C)[C@@](O)(O3)C(=O)C(=O)N3CCCC[C@H]3C(=O)O2)CC[C@H]1O
Activity (NIH3T3 [5]): Active | Activity (NIH3T3 [12]): Active | Activity (NIH3T3 [14]): Active | Activity (NIH3T3 [19]): 8 | Activity (NIH3T3 [23]): 5 | Activity (293T): Active | Activity (NIH3T3 [26]): 7 | Activity (NIH3T3 [27]): 4 | Activity (NIH3T3 [29]): 10
